Data: ChEMBL document CHEMBL3272325, “Structure-activity relationships of dimeric Catharanthus alkaloids. 1. Deacetylvinblastine amide (vindesine) sulfate” (J Med Chem, 1978)

Legend:
B16 [1] = test: Antitumor activity against mouse B16 cells allografted in B6D2F1 mouse assessed as mean survival time at 0.648 mg/kg/day, ip administered on day 1, 5 and 9 (reference value: 20.0 days); format: functional; settings: route intraperitoneal
In short: (§1)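 Male B6D2F1 mice implanted ip on day 0 with 0.25 mL of a 20% (w/v) B16 melanoma brei. Alkaloid sulfate salts given ip on days 1, 5, 9 or on days 5, 9, 13, groups of 10, against 30 untreated controls. Read-outs: median survival time with range of individual deaths, and percent increase in life span, with survivors counted on day 56.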

B16 [2] = test: Antitumor activity against mouse B16 cells allografted in B6D2F1 mouse assessed as mean survival time at 1.08 mg/kg/day, ip administered on day 1, 5 and 9 (reference value: 20.0 days); format: functional; settings: route intraperitoneal; in short: as §1
P388 [3] = test: Antitumor activity against mouse P388 cells allografted in mouse assessed as increase in life span at 6 mg/kg/day, ip after 1 day; format: functional; settings: 24 h, route intraperitoneal
In short: (§2)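 P388 ascites implanted ip in mice, 10 animals per group. Sulfate salts given ip either daily on days 1-9 or as a single dose on day 1. Median life span was calculated using all deaths and survivors. Percent increase in life span was taken over untreated controls. The highest nontoxic dose was noted.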

P388 [4] = test: Antitumor activity against mouse P388 cells allografted in mouse assessed as increase in life span at 4 mg/kg/day, ip after 1 day; format: functional; settings: 24 h, route intraperitoneal; in short: as §2
P388 [5] = test: Antitumor activity against mouse P388 cells allografted in mouse assessed as increase in life span at 2.7 mg/kg/day, ip after 1 day; format: functional; settings: 24 h, route intraperitoneal; in short: as §2
B16 [6] = test: Antitumor activity against mouse B16 cells allografted in B6D2F1 mouse assessed as mean survival time at 1.8 mg/kg/day, ip administered on day 1, 5 and 9 (reference value: 20.0 days); format: functional; settings: route intraperitoneal; in short: as §1
B16 [7] = test: Antitumor activity against mouse B16 cells allografted in B6D2F1 mouse assessed as mean survival time at 3 mg/kg/day, ip administered on day 1, 5 and 9 (reference value: 20.0 days); format: functional; settings: route intraperitoneal; in short: as §1
B16 [8] = test: Antitumor activity against mouse B16 cells allografted in B6D2F1 mouse assessed as increase in life span at 3 mg/kg/day, ip administered on day 1, 5 and 9 measured for 56 days relative to untreated control; format: functional; settings: route intraperitoneal; in short: as §1
B16 [9] = test: Antitumor activity against mouse B16 cells allografted in B6D2F1 mouse assessed as increase in life span at 1.8 mg/kg/day, ip administered on day 1, 5 and 9 measured for 56 days relative to untreated control; format: functional; settings: route intraperitoneal; in short: as §1
B16 [10] = test: Antitumor activity against mouse B16 cells allografted in B6D2F1 mouse assessed as increase in life span at 0.648 mg/kg/day, ip administered on day 1, 5 and 9 measured for 56 days relative to untreated control; format: functional; settings: route intraperitoneal; in short: as §1
B16 [11] = test: Antitumor activity against mouse B16 cells allografted in B6D2F1 mouse assessed as increase in life span at 0.389 mg/kg/day, ip administered on day 1, 5 and 9 measured for 56 days relative to untreated control; format: functional; settings: route intraperitoneal; in short: as §1
B16 [12] = test: Antitumor activity against mouse B16 cells allografted in B6D2F1 mouse assessed as mean survival time at 3 mg/kg/day, ip administered on day 5, 9 and 13 (reference value: 20.0 days); format: functional; settings: route intraperitoneal; in short: as §1
B16 [13] = test: Antitumor activity against mouse B16 cells allografted in B6D2F1 mouse assessed as mean survival time at 1.08 mg/kg/day, ip administered on day 5, 9 and 13 (reference value: 20.0 days); format: functional; settings: route intraperitoneal; in short: as §1
B16 [14] = test: Antitumor activity against mouse B16 cells allografted in B6D2F1 mouse assessed as mean survival time at 0.648 mg/kg/day, ip administered on day 5, 9 and 13 (reference value: 20.0 days); format: functional; settings: route intraperitoneal; in short: as §1
B16 [15] = test: Antitumor activity against mouse B16 cells allografted in B6D2F1 mouse assessed as mean survival time at 0.389 mg/kg/day, ip administered on day 5, 9 and 13 (reference value: 20.0 days); format: functional; settings: route intraperitoneal; in short: as §1
B16 [16] = test: Antitumor activity against mouse B16 cells allografted in B6D2F1 mouse assessed as increase in life span at 3 mg/kg/day, ip administered on day 5, 9 and 13 measured for 56 days relative to untreated control; format: functional; settings: route intraperitoneal; in short: as §1
B16 [17] = test: Antitumor activity against mouse B16 cells allografted in B6D2F1 mouse assessed as increase in life span at 1.8 mg/kg/day, ip administered on day 5, 9 and 13 measured for 56 days relative to untreated control; format: functional; settings: route intraperitoneal; in short: as §1
B16 [18] = test: Antitumor activity against mouse B16 cells allografted in B6D2F1 mouse assessed as increase in life span at 1.08 mg/kg/day, ip administered on day 5, 9 and 13 measured for 56 days relative to untreated control; format: functional; settings: route intraperitoneal; in short: as §1
B16 [19] = test: Antitumor activity against mouse B16 cells allografted in B6D2F1 mouse assessed as increase in life span at 0.389 mg/kg/day, ip administered on day 5, 9 and 13 measured for 56 days relative to untreated control; format: functional; settings: route intraperitoneal; in short: as §1
[20] = Antitumor activity against mouse Ridgeway osteogenic sarcoma cells allografted in mouse at 0.2 to 0.3 mg/kg/day, ip; format: functional; settings: route intraperitoneal
In short: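 Ridgeway osteogenic sarcoma and Gardner lymphosarcoma in mice, with sulfate salts given ip daily on days 1-9. Tumor growth inhibition versus controls scored in bands: +++ = 75-100%, ++ = 50-75%, ± = under 25%.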

[21] = Acute toxicity in ip dosed mouse; format: organism-based; settings: in vivo
[22] = Antitumor activity against mouse P1534(J) cells allografted in mouse assessed as tumor growth inhibition at 0.25 mg/kg/day, ip administered from day 1 to day 9 relative to unreated control; format: functional; settings: P1534J, route intraperitoneal, read-out: TGI
In short: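 P1534(J) leukemia implanted subcutaneously in mice; sulfate salts given ip on days 1-9. Read-out is percent inhibition of tumor growth versus untreated controls.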

P388 [23] = test: Antitumor activity against mouse P388 cells allografted in mouse assessed as increase in life span at 0.27 mg/kg/day, ip administered from day 1 to day 9 relative to untreated control; format: functional; settings: route intraperitoneal; in short: as §2
B16 [24] = test: Antitumor activity against mouse B16 cells allografted in C57Bl/6 mouse assessed as increase in life span at 0.9 mg/kg/day, ip administered on day 1, 5 and 9 measured for 61 days relative to control; format: functional; settings: route intraperitoneal
In short: (§3)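 C57BL/6 mice implanted ip with 0.5 mL of B16 melanoma brei. Alkaloid sulfate salts given ip on days 1, 5, 9 or on days 5, 9, 13. Percent increase in life span measured against controls; experiment ended at 61 days.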

B16 [25] = test: Antitumor activity against mouse B16 cells allografted in C57Bl/6 mouse assessed as increase in life span at 0.9 mg/kg/day, ip administered on day 5, 9 and 13 measured for 61 days relative to control; format: functional; settings: route intraperitoneal; in short: as §3
Rhesus monkey [26] = test: Neurotoxicity in iv dosed monkey assessed as peripheral neuropathy; format: toxicity, organism-based, Macaca mulatta; settings: in vivo
Homo sapiens = test: Neurotoxicity in human assessed as neutropenia at 3 to 4 mg/m'2, iv once weekly dosed through push technique; format: toxicity, organism-based; settings: in vivo
[27] = system: Friend murine leukemia virus; test: Antimicrobial activity against Friend leukemia virus infected in mouse assessed as inhibition of spleen enlargement at 0.25 mg/kg/day, iv for 10 days relative to untreated control; format: functional; settings: 240 h
In short: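 DBA/2 mice bearing Friend leukemia virus were dosed iv for 10 days. Spleen enlargement was compared with untreated controls.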

Rhesus monkey [28] = test: Neurotoxicity in iv dosed monkey assessed as peripheral neuropathy; settings: in vivo

**Q.** For `CC[C@]1(O)C[C@@H]2CN(CCc3c([nH]c4ccccc34)[C@@](C(=O)OC)(c3cc4c(cc3OC)N(C)[C@H]3[C@@](O)(C(N)=O)[C@H](O)[C@]5(CC)C=CCN6CC[C@]43[C@@H]65)C2)C1.O=S(=O)(O)O` [VINDESINE SULFATE], which MST (B16 [1]) is on record?
**A.** 35 days

**Q.** And the MST (B16 [2])?
**A.** 42 days

**Q.** And the ILS at 6 mg/kg/day (P388 [3])?
**A.** 109%

**Q.** And the ILS at 4 mg/kg/day (P388 [4])?
**A.** 77%

**Q.** And the ILS at 2.7 mg/kg/day (P388 [5])?
**A.** 95%

**Q.** What about the MST (B16 [6]) of the same molecule?
**A.** 48.5 days

**Q.** What about the MST (B16 [7]) of the same molecule?
**A.** 47.5 days

**Q.** What about the ILS at 3 mg/kg/day (B16 [8]) of the same molecule?
**A.** 138%

**Q.** What about the ILS at 1.8 mg/kg/day (B16 [9]) of the same molecule?
**A.** 142%

**Q.** And the ILS at 0.648 mg/kg/day (B16 [10])?
**A.** 75%

**Q.** And the ILS at 0.389 mg/kg/day (B16 [11])?
**A.** 85%

**Q.** And the MST (B16 [12])?
**A.** 29.5 days

**Q.** And the MST (B16 [13])?
**A.** 31.5 days

**Q.** What about the MST (B16 [14]) of the same molecule?
**A.** 27 days

**Q.** And the MST (B16 [15])?
**A.** 25 days

**Q.** What about the ILS at 3 mg/kg/day (B16 [16]) of the same molecule?
**A.** 48%

**Q.** What about the ILS at 1.8 mg/kg/day (B16 [17]) of the same molecule?
**A.** 90%

**Q.** And the ILS at 1.08 mg/kg/day (B16 [18])?
**A.** 58%

**Q.** What about the ILS at 0.389 mg/kg/day (B16 [19]) of the same molecule?
**A.** 25%

**Q.** What about the TGI [20] of the same molecule?
**A.** 75%

**Q.** What about the LD50 [21] of the same molecule?
**A.** 6.3 mg/kg

**Q.** What about the inhibition in vivo at 0.25 mg/kg/day [22] of the same molecule?
**A.** 100%

**Q.** What about the ILS at 0.27 mg/kg/day (P388 [23]) of the same molecule?
**A.** 172%

**Q.** And the ILS at 0.9 mg/kg/day (B16 [24])?
**A.** 60%

**Q.** And the ILS at 0.9 mg/kg/day (B16 [25])?
**A.** 78%

**Q.** What about the Activity (Rhesus monkey [26]) of the same molecule?
**A.** Non-toxic

**Q.** And the Activity (Homo sapiens)?
**A.** Toxic

**Q.** And the inhibition in vivo at 0.25 mg/kg/day [27]?
**A.** 90%

**Q.** And the Activity (Rhesus monkey [28])?
**A.** Non-toxic
